Source: ChEMBL document CHEMBL4229560, “Increasing C-Terminal Hydrophobicity Improves the Cell Permeability and Antiproliferative Activity of PACE4 Inhibitors against Prostate Cancer Cell Lines” (J Med Chem, 2018)
Where a SMILES comes first, the peptide text is derived from it. [ ]: non-standard residue; d: D form. The star is where a group is joined. NH(4-amidinobenzyl) = N=C(N)c1ccc(CN*)cc1

Tests used:
LNCaP [1] = test: Antitumor activity against human LNCAP cells xenografted in nu mouse assessed as reduction in tumor volume at 2 mg/kg/day, iv administered at 24 hr intervals; format: functional; design: scale not given: the % may be the effect or the level left
LNCaP [2] = test: Antitumor activity against human LNCAP cells xenografted in nu mouse assessed as reduction in serum prostate-specific antigen levels at 2 mg/kg/day, iv administered at 24 hr intervals; format: functional; design: scale not given: the % may be the effect or the level left
[3] = Acute toxicity in iv dosed CD1 mouse measured within 5 mins post dose; format: organism-based; details: in vivo
In short: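 Healthy CD1 mice received a single intravenous dose, given at various dose levels, to locate the toxicity threshold as a maximum tolerated dose (MTD).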

[4] = Half life in human plasma by ion chromatogram-based analysis; format: ADME, cell-free
In short: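 Peptide at 50 µM was incubated at 37 °C in human serum from male AB plasma. At each time point, plasma was precipitated with MeOH containing Fmoc-Leu-OH internal standard, centrifuged and filtered. Samples were analysed by UPLC-MS. The peptide/standard ratio of total ion chromatogram peak area was expressed relative to 0 h.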

LNCaP [5] = test: Antiproliferative activity against human LNCAP cells after 72 hrs by MTT assay; format: functional, cell-based
In short: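 MTT assay run 72 h. Seeding was ~1500 cells/well for DU145 and ~2500 cells/well for LNCaP, in RPMI 1640 with 5% FBS (DU145) or 10% FBS (LNCaP). Medium was changed after 24 h, then inhibitor added at 1–300 µM or 1–150 µM. MTT was added at 1 g/L final for 4 h and formazan dissolved in 2-propanol/HCl. Readings were relative to vehicle (water, 0.1% DMSO). IC50 was from at least two independent experiments.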

Homo sapiens = species on record: Homo sapiens; test: Selectivity ratio of Ki for recombinant human furin to Ki for recombinant human PACE4
In short: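 Ki values came from human recombinant enzymes expressed in S2 insect cells. Furin was assayed in 100 mM HEPES pH 7.5, 1 mM CaCl2, 1 mM β-mercaptoethanol and 1.8 g/L BSA. PACE4 was assayed in 20 mM Bis-Tris pH 6.5, 1 mM CaCl2 and 1.8 g/L BSA. Substrate was pERTKR-AMC at 100 µM, with inhibitor at 0–10 µM. Fluorescence (ex 370/em 460 nm) was read for 1 h, and Ki derived by Cheng-Prusoff.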

CC(=O)N[C@H](CC(C)C)C(=O)N[C@@H](CC(C)C)C(=O)N[C@@H](CC(C)C)C(=O)N[C@@H](CC(C)C)C(=O)N[C@@H](CCCNC(=N)N)C(=O)N[C@H](C(=O)N[C@@H](CCCCN)C(=O)NCc1ccc(C(=N)N)cc1)C(C)C (Ac-[dL]LLLRVK-{NH(4-amidinobenzyl)})
Activity (LNCaP [1]): 60%
Activity (LNCaP [2]): 47%
MTD at 5 min [3]: 10 mg/kg
half-life [4]: 1.7 h
IC50 (LNCaP [5]): 45 µM
Ratio Ki (Homo sapiens): 2
